The data set is described as follows: Toxicity liver stage against HepG2, at 10uM. Further details: test concentration 10 uM, cell line HepG2-A16-CD81EGFP. The following applies: human, HepG2-A16-CD81EGFP cells; read-out: INHIBITION
The class given is cell-based. The method in brief: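 Uninfected HepG2-A16-CD81EGFP cells, 3 × 10^3 per well, 1536-well, plated on prespotted compound at 10 μM final, parasite-free screening media added to match infected plates; puromycin 10 μM positive, DMSO 0.5% negative; run in parallel with 48 h PbLuc assay at 37 °C, 5% CO2; viability by CellTiter-Glo luminescence, normalized to controls.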

`CCCC(=O)NCCc1cc(N2CCN(C(C)=O)CC2)nc(C2CC2)n1`: the cytotoxicity at 10 µM was -28.2%.
The same measure for `O=C(C1CC1)N1CCN(Cc2ccncc2)c2ncccc2C1`: -3.88%; for `O=C(NC1CCCCC1)N1CCc2onc(COc3cccnc3)c2C1`: -69.9%.
For the compound `CC(C)NC(=O)N[C@H]1C[C@@H](Cc2cc(CN3CCOCC3)on2)C1(C)C`, the cytotoxicity at 10 µM is -5.5%.
The same measure for `Cn1cc(S(=O)(=O)Nc2c(F)cccc2N2CCCC2)cn1`: -4.24%; for `CCN1CC(=O)c2sc(NC(C)C)nc2C1`: -10.6%; for `Cc1cccc(C2CCCCCN2Cc2cn(C)nc2C)c1` (centres undefined): -1.17%.
Turning to `Cc1cnc(N)c(C(=O)C2CCN(C(=O)C3CCC3)CC2)c1`, the cytotoxicity at 10 µM is -23.1%.
The same measure for `CNS(=O)(=O)c1ccc(C(=O)NCCc2ccccn2)cc1`: -3.81%; for `Cc1noc([C@@]23CCO[C@@H]2CCN(C(=O)CN(C)C)C3)n1`: 10.1%; for `Fc1cnc(N2CCO[C@H]3CN(CC4CCCCC4)C[C@H]32)nc1`: 6.61%.
Take `Cn1ncc2c1C(COCC1CC1)CN(C(=O)c1ccoc1)C2` (centres undefined): the cytotoxicity at 10 µM is -2.18%.
As for `CCc1nc(C)c(-c2nccn2CC2CC(=O)N(CC)C2)[nH]1` (centres undefined), the figure is 0.361%.
In the case of `CCC[C@@H]1CN(Cc2cc3c(cc2OC)OCCO3)C[C@H]1C(=O)O`, the cytotoxicity at 10 µM is -9.47%.
The same measure for `Cc1c(Cl)cccc1NC(=O)N1CCC2(CC1)NC(=O)CC2C(=O)O` (centres undefined): -1%; for `CN(Cc1cnc(N)nc1)C(=O)C1CCN(C(=O)C2CCCC2)CC1`: -1.42%.
For the compound `CN(C)C1CCCN(C(=O)c2ccc3sc4c(c3c2)CCNC4=O)CC1` (centres undefined), the cytotoxicity at 10 µM is -8.58%.
For the compound `COc1cccc(CNCc2ccc(F)cc2Cl)c1O`, the cytotoxicity at 10 µM was -3.3%.
As for `Cc1ccc(C(CNCc2cccc3c2OCO3)N2CCOCC2)o1` (centres undefined), the figure is -38.9%; as for `CN1CCC(N(C)C[C@H]2CC[C@@H](Cc3ccc4c(cnn4C)c3)O2)CC1`, 5.03%; as for `CCS(=O)(=O)NCC(=O)N1CCC(c2cc3ccccc3[nH]2)CC1`, -7.79%.
As for `CN1CCCC(C(=O)N2CCC(Oc3ccccn3)CC2)C1` (centres undefined), the figure is -5.15%; as for `c1cn(CCNc2nc(NC3CC3)nc3c2CCNCC3)nn1`, -52.8%.
The same measure for `O=C(CCC1CCN(Cc2ncc[nH]2)CC1)Nc1ccccc1Cl`: -21.8%; for `O=S(=O)(C1CC1)N1CCC2(CC1)CN(Cc1ccccn1)CCO2`: -0.358%.
`CSCC(=O)Nc1ncn(Cc2cccc(Br)c2)n1`: the cytotoxicity at 10 µM is -12%.
The same measure for `c1nc2n(c1CN1CCCC1)CCN(C1CCOCC1)CC2`: -71.1%; for `CCc1noc(C2CCCCN2C(=O)c2cccs2)n1` (centres undefined): 6.5%; for `c1ccc(-c2nc(CCNCc3cccnc3)co2)cc1`: -5.35%.
The same measure for `O=C1NCCCCC1NC(=O)C1(c2ccc3c(c2)OCCO3)CCCC1` (centres undefined): 0.969%; for `COCC(=O)N1CCN(C(C)c2ncc(-c3ccccc3)o2)CC1` (centres undefined): 5.66%.
Take `CC(=O)Nc1cccc2c1ccn2CC(=O)Nc1ncc[nH]1`: the cytotoxicity at 10 µM was 5.83%.
As for `Cc1nc(NCCN2CCCC2=O)cc(C2CN(C)CCO2)n1` (centres undefined), the figure is -10.5%.
As for `CN1C(=O)CC(C(=O)O)C12CCN(c1ccc3ccccc3n1)CC2` (centres undefined), the figure is 1.21%; as for `NC(=O)[C@@H]1CCCN1C(=O)c1cn(C/C=C/c2ccccc2)nn1`, 2.32%.
The same measure for `CN1CCC(NC(=O)CCCc2cc(Cl)sc2Cl)C1=O` (centres undefined): -2.46%; for `N#Cc1cccc(CNc2ccc(F)cc2OCCO)c1`: -2.03%; for `O=C(c1cc(COc2ccc3c(c2)OCO3)[nH]n1)N1CCCC1`: -0.526%.
In the case of `Cn1ccnc1CN1CCC2(CC(=O)N(c3cncnc3)C2)C1` (centres undefined), the cytotoxicity at 10 µM is -0.799%.

These data come from ChEMBL document CHEMBL4513216, “Probing the Open Global Health Chemical Diversity Library for Multistage-Active Starting Points for Next-Generation Antimalarials” (ACS Infect Dis, 2020).
